The list is not random: actives were taken first. Their share in the collection is about 1.7%.
PGC1a acetyl inh = PGC1a acetylation modulation, inhibitor mode; U2OS PGC1a acetylation, AlphaScreen anti-acetyl-lysine; with virally co-expressed GCN5 acetyltransferase; hit rate 0.17% among 350,000; inhibition, % at 15.6 µM;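 active means every replicate shows inhibition of at least 40%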;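 further: 0% = neutral control wells and 100% = positive control wells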
CAL PDZ FP-1 = human CAL PDZ-peptide interaction inhibition | inhibition, % at 20 µM | Q9HD26 | hit rate 0.02% among 330,000 | purified CAL PDZ, TMR-peptide fluorescence polarization, 1 h;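 active means highest replicate inhibition of at least 40%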;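 further: plate controls were DMSO neutral control wells for no effect and unlabeled competitor peptide control wells for full effect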
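material = purified tagged CAL PDZ domain construct (CerCALP) | buffer or medium = sodium phosphate/NaCl buffer pH 7.4 with TCEP, IgG, Thesit | reagent = TMR-labelled reporter peptide T*-PRC34 bound in PDZ groove | incubation = 1 h room-temperature incubation prior to read | measured by = fluorescence polarization (mP) | evaluation = percent inhibition from loss of millipolarization | control set = unlabelled peptide and DMSO controls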
CFTR F508del cor = CFTR F508del correction in bronchial cells | CFBE cells, YFP halide quenching; stimulated with forskolin plus potentiator P3; % fluorescence drop versus neutral controls | activity (quench increase), % at 7.58 µM | hit rate 0.36% among 350,000 | AID 720511;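 active means mean added fluorescence quench of at least 8% versus neutral control, with both replicates also reaching 8%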;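 further: cells transiently co-express mutant CFTR-F508del with the halide-sensitive YFP; corrector assay measuring rescue of mutant channel to the surface after 24 h compound exposure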
ARNT TACC3 PPI = ARNT/TACC3 interaction disruption; Q9Y6A5; AlphaScreen His-ARNT PAS-B/GST-TACC3 binding, luminescence; TACC3 fragment carries E629A point mutation; inhibition, % at 9.99 µM; hit rate 0.66% among 390,000;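 active means mean inhibition of replicates at least 50% and at least half of replicates each reaching 50%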;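 further: 0% = complete ARNT plus TACC3 wells and 100% = ARNT alone without TACC3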
CAL PDZ FP-2 = blocks peptide binding to the human CAL PDZ domain; purified CAL PDZ, TMR-peptide fluorescence polarization, 1 h; AID 602252; inhibition, % at 24.9 µM; hit rate 0.92% among 300,000;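 active means mean inhibition of at least 30% with at least half of replicates also reaching 30%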;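 further: 0% = DMSO neutral control and 100% = excess unlabeled competitor peptide PRC23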
miR122 inh = inhibitors of miR-122 in Huh7 cells. Huh7 miR-122 Renilla luciferase sensor, 48 h; neutral wells = 0, positive control = 100. activation (reporter increase), % at 12.5 µM. hit rate 0.3% among 340,000. AID 602342;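 active means mean replicate activation score at least 90 and every replicate individually at or above 90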;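 further: higher luciferase means less miR-122 activity so hits act as miR-122 inhibitors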
* hit, by the source's call; nt = no result given; + = active, no number; [ ] = remark or other dose.

SMILES	PGC1a acetyl inh	CAL PDZ FP-1	CFTR F508del cor	ARNT TACC3 PPI	CAL PDZ FP-2	miR122 inh
CN(C)C(=O)C[C@@H]1CC[C@@H]2[C@H](COC[C@@H](O)CN2CC2CC2)O1	-0.9	nt	2.8	-6.4	nt	2.2[16.7 µM]
CN(Cc1ccco1)c1ncnc2ccc(-c3ccc4c(ccn4C)c3)cc12	-6.8	-1.0	14.3*	nt	-3.8	3.2
CO[C@@H]1CN(C)C(=O)c2cc(NC(C)=O)ccc2OC[C@@H](C)N(CC2CCCCC2)C[C@@H]1C	-8.7	nt	0.5	-4.6	nt	4.0[16.7 µM]
C[C@@H]1CN([C@H](C)CO)C(=O)c2cc(-c3cccnc3)cnc2O[C@H]1CN(C)C(=O)C1CCOCC1	3.7	nt	-0.7	-7.4	nt	-3.3[16.7 µM]
C[C@H](CO)N1C[C@H](C)[C@@H](CN(C)C(=O)Nc2ccc(F)cc2)Oc2ccc(NC(=O)CCCCCC(=O)Nc3ccccc3N)cc2C1=O	4.6	nt	0.6	nt	nt	nt
Cc1ccc(CNC(=O)c2ccc(CS(=O)(=O)c3ccccc3)o2)cc1	43.9*	-0.2	4.8	-14.6	0.5	-3.6
CCC1=Nc2cc(C(=O)NCc3ccco3)ccc2Sc2ccc(C)cc21	nt	-1.4	nt	0.8	nt	118.9*
CCc1ccc(NS(=O)(=O)c2ccc(OC)c3ncccc23)cc1	-3.4	0.2	-0.7	-4.2	1.0	173.2*
COc1ccc(CCN(C)C(=O)c2cnc(C)cn2)cc1OC	10.7	0.1	-2.1	+	-1.3	-15.3
O=C(CCl)N=c1sccn1Cc1ccccc1Cl	52.3*	-2.0	-17.1	-2.8	-2.3	nt
CC(C)CCNC(=O)C(=O)Nc1ccc2c(c1)N(S(=O)(=O)c1cccs1)CCC2	-33.2	0.0	12.1*	27.3	nt	42.4
COc1ccc(NC(=O)Nc2ccc3c(c2)C(=O)N([C@@H](C)CO)C[C@H](C)[C@H](CN(C)Cc2ccncc2)OCCCC[C@H](C)O3)cc1	3.1	nt	-1.8	1.9	nt	1.7[16.7 µM]
Cc1cccc(NC(=S)N/N=C/c2cccc(O)c2)c1C	-10.8	0.3	10.6*	2.3	3.0	40.6
CC=Cc1ccc2n(c1=O)C[C@H]1[C@H](CO)[C@@H](C(=O)NCCC)[C@@H]2N1C(=O)C1CC1 (mixture of isomers)	nt	nt	0.1	-18.3	nt	10.2[16.7 µM]
O=C(O)c1ccccc1-c1ccccc1C(=O)Nc1ccc2c(c1)[nH]c(=O)c1ccccc12	6.3	nt	-1.3	47.0*	-7.6	-5.8
COc1ccc(NC(=O)Nc2cccc3c2O[C@@H](CN(C)C)[C@@H](C)CN([C@H](C)CO)C3=O)cc1	4.1	nt	-0.5	-1.8	nt	2.0[16.7 µM]
COc1cccc(S(=O)(=O)Nc2ccc3c(c2)[C@H]2C[C@H](CC(=O)N4CCCCC4)O[C@H](CO)[C@H]2O3)c1	1.8	nt	7.0	-0.4	nt	-5.4[16.7 µM]
O=C([C@@H]1[C@@H](CO)[C@@H]2Cn3c(cccc3=O)[C@H]1N2C(=O)CC1CC1)N1CCCCC1	nt	nt	nt	-0.8	nt	nt
CC(C)NC(=O)c1ccc(COc2cccc3ccccc23)o1	1.6	nt	9.8*	nt	nt	-0.5
O=C(O)C1CC=CCC1C(=O)NCc1ccccc1 (stereo not given)	nt	-1.7	nt	3.9	nt	20.1
CC(C)NC(=O)N(C)C[C@@H]1Oc2ncc(C#Cc3ccc(F)cc3)cc2C(=O)N([C@H](C)CO)C[C@@H]1C	2.0	nt	-0.3	24.3	nt	-0.5[16.7 µM]
O=C(CCN1CCCCC1)NCC[C@@H]1CC[C@H](NC(=O)C2CCCC2)[C@H](CO)O1	10.3	nt	-1.5	-2.0	nt	nt
Cc1ccc2[nH]c3c(c2c1)CN(C(=O)CN1CCCc2ccccc21)CC3	12.9	-1.4	nt	12.0	58.4*	15.7
CN(C(=O)c1ccccc1OC1CCN(S(C)(=O)=O)CC1)C1CCOC1 (stereo not given)	4.4	-0.1	8.5*	-1.3	-3.0	nt
c1ccc(-c2noc(CC3CCCCC3)n2)cc1	-14.0	-0.7	-2.1	-3.1	40.3*	4.9
SMILES	PGC1a acetyl inh	CAL PDZ FP-1	CFTR F508del cor	ARNT TACC3 PPI	CAL PDZ FP-2	miR122 inh
COc1ccc(OCCOc2ccc(N(C)S(=O)(=O)c3ccccc3)cc2)cc1	nt	-1.9	-1.6	0.6	-3.2	nt
O=C(NC1CCCc2ccccc21)c1cccc(Br)c1 (stereo not given)	nt	-0.4	nt	-0.3	-2.9	nt
c1ccc(CCC2CCCCN2Cc2cn[nH]c2-c2cc3ccccc3o2)nc1 (stereo not given)	nt	-0.7	2.7	11.3	101.2*	1.3
COc1cc(CNCc2cccs2)ccc1OCc1ccccc1	-2.4	-0.8	-4.2	2.9	-1.5	10.0
CNC(=O)C[C@@H]1CC[C@H]2[C@@H](COC[C@H](O)CN2Cc2ccccc2F)O1	8.1	nt	0.0	-4.1	nt	-10.0[16.7 µM]
Cc1ccc(-c2cccc(CN3CCN(C(C)C)C(CCO)C3)c2)o1 (stereo not given)	nt	0.4	11.4*	1.2	-0.4	nt
COCCOCC(O)CN1CCN(c2ccc(C)cc2)CC1 (stereo not given)	6.5	-0.6	nt	-1.8	1.3	0.4
CCC(C)(C)NC(=O)C1CCN(c2nc(OC)nc(OC)n2)CC1	6.7	0.8	-1.3	-3.6	34.2*	nt
CCOc1ccc(S(=O)(=O)N2CCNC(=O)C2)cc1	9.8	0.1	-1.2	0.6	15.4	8.3
CCOc1ccc(Cl)cc1S(=O)(=O)NC1CCCC1	-19.9	-1.4	2.8	-3.6	-0.3	114.1*
Cc1ccc(-c2ccc3c(c2)O[C@@H](CN(C)C(=O)C2CCCCC2)[C@@H](C)CN([C@H](C)CO)S3(=O)=O)cc1	18.6	nt	2.3	nt	nt	13.2[16.7 µM]
O=C(COC(=O)c1cc([N+](=O)[O-])ccc1N1CCOCC1)Nc1c(Cl)cccc1Cl	nt	-1.9	11.1*	-4.4	-3.5	nt
CN1CCN(C(=O)C[C@H]2CC[C@@H]3[C@H](COC[C@H](O)CN3C(=O)c3ccc(F)cc3)O2)CC1	3.0	nt	-3.4	-1.2	nt	2.0[16.7 µM]
CCC(=O)c1ccc(N2CCOCC2)c(F)c1	-9.3	-1.5	nt	nt	2.1	2.3
CC(=O)Nc1sc2c(c1C(N)=O)CCC2	1.2	nt	nt	-0.4	67.8*	-13.7
C[C@@H]1CN([C@H](C)CO)C(=O)Cc2cc(NC(=O)Cc3cn(C)c4ccccc34)ccc2O[C@@H]1CN(C)S(=O)(=O)c1ccc(F)cc1	-6.3	nt	5.1	2.6	nt	-8.2[16.7 µM]
CCCOc1ccc(C(=O)CCCC(=O)c2ccc(OCCC)cc2)cc1	11.6	-3.9	8.3*	-18.1	-24.5	-1.8
O=C(O)C1C2CC3OC(=O)C1C3C2 (stereo not given)	61.8*	-0.8	1.5	-3.5	-5.4	-0.7

Compound activity from PubChem.
